Results reported in ChEMBL document CHEMBL1828569, “Cyclopentane-1,3-dione: a novel isostere for the carboxylic acid functional group. Application to the design of potent thromboxane (A2) receptor antagonists” (J Med Chem, 2011).

Experiments:
Thromboxane A2 receptor [1] = target: T1, Thromboxane A2 receptor (Mus musculus, UniProt P30987); experiment: Displacement of [3H]SQ-29548 from mouse prostanoid TP receptor expressed in QBI-HEK 293A cells after 2 hrs by scintillation proximity assay; type: cell-based, HEK293
T1 sequence (P30987 whole entry): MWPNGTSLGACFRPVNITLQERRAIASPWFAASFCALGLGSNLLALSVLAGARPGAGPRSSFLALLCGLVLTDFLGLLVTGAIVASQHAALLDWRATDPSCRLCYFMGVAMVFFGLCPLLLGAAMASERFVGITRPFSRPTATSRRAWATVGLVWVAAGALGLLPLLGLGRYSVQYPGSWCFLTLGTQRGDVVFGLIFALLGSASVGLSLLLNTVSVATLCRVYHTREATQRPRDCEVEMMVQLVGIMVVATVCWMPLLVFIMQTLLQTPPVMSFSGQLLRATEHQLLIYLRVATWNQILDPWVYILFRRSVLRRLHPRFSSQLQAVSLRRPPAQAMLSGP
Method in brief: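 Membranes from QBI-HEK 293A cells stably expressing mouse TP receptor. Cells were harvested in PBS/1 mM EDTA, homogenized in 20 mM Hepes/1 mM EGTA/0.5 mM DTT with protease inhibitors, spun at 1000g and then 21 000 rpm, and the pellet resuspended in Hepes/EGTA/100 mM NaCl. Antagonist at 10 concentrations, 62.5 μg membrane, 100 μg PVT-WGA SPA beads and 20 nM [3H]SQ29,548 in 50 mM Tris, 4 mM CaCl2, 0.1% ascorbate, pH 7.5, 2 h at 25 °C.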

Thromboxane A2 receptor [2] = target: T1, Thromboxane A2 receptor; experiment: Antagonist activity at mouse prostanoid TP receptor expressed in QBI-HEK 293A cells assessed as inhibition of […]-induced increase in inositol monophosphate after 1 hr by time-resolved fluorescence assay; type: functional, cell-based, HEK293
Method in brief: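 QBI-HEK 293A cells stably transfected with human or mouse TP receptor cDNA, seeded at 10 000 cells/well and grown 16 h at 37 °C. Cells were preincubated 15 min at 37 °C with antagonist at varying concentrations in Hepes-buffered saline containing 50 mM LiCl, pH 7.4. I-BOP was then added at 1.6 nM for 1 h. IP1 was measured by HTRF (Tb anti-IP1 cryptate/D2-IP1, 1 h at 25 °C) as the 665/620 nm ratio.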

Thromboxane A2 receptor [3] = target: T2, Thromboxane A2 receptor (Homo sapiens, UniProt P21731); experiment: Displacement of [3H]SQ-29548 from human prostanoid TP receptor expressed in QBI-HEK 293A cells after 2 hrs by scintillation proximity assay; type: cell-based, HEK293
T2 sequence (P21731 whole entry): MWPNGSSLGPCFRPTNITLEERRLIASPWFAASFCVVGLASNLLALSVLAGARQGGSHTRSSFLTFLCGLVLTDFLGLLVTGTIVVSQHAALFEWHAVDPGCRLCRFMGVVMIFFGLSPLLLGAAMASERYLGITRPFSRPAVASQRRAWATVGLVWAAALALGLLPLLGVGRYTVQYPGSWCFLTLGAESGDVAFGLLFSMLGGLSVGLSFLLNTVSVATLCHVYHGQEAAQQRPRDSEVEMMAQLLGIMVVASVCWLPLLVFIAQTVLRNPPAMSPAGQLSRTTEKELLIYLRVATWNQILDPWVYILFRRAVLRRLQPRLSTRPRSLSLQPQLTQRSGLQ

Thromboxane A2 receptor [4] = target: T2, Thromboxane A2 receptor
[5] = Dissociation constant, pKa of the compound by pH metric method; type: physicochemical
[6] = Solubility of the compound in acetonitrile at 10 uM after 2 hrs by spectrophotometry; type: physicochemical
[7] = Lipophilicity, log D of the compound at pH 7.4 by pH metric method; type: physicochemical; conditions: buffer
[8] = Octanol-phosphate buffer partition coefficient, log P of the compound by pH metric method; type: physicochemical

| Compound | Kd (Thromboxane A2 receptor [1]) | Kd (Thromboxane A2 receptor [3]) | IC50 (Thromboxane A2 receptor [4]) | pKa [5] | solubility [6] | logD [7] | logP [8] | further results |
| --- | --- | --- | --- | --- | --- | --- | --- | --- |
| O=S(=O)(NCCc1cccc(CCCO)c1)c1ccc(Cl)cc1 | 10000 nM | > 10000 nM | 15100 nM | – | – | – | – | IC50 (Thromboxane A2 receptor [2]): 1630 nM |
| O=C1C=C(O)CC1 | – | – | – | 4.2 | – | – | – | – |
| CC1=C(O)CCC1=O | – | – | – | 4.47 | – | – | – | – |
| O=C1C=C(O)CC1Cc1ccc(Br)cc1 (centres undefined) | – | – | – | 3.96 | soluble | -0.42 | 3.02 | – |
| CC1=C(O)CC(Cc2ccc(Br)cc2)C1=O (centres undefined) | – | – | – | 4.24 | soluble | 0.11 | 3.28 | – |
| O=C1CCC(O)=C1Cc1ccc(Br)cc1 | – | – | – | 4.2 | soluble | -0.19 | 3.01 | – |
| O=C(O)CCc1ccc(Br)cc1 | – | – | – | 4.33 | soluble | 0.01 | 3 | – |
| Brc1ccc(Cc2nn[nH]n2)cc1 | – | – | – | 4.62 | soluble | -0.42 | 2.21 | – |
| O=S(=O)(NCCc1cccc(CCc2nnn[nH]2)c1)c1ccc(Cl)cc1 | 19 nM | 331 nM | 64 nM | – | – | – | – | IC50 (Thromboxane A2 receptor [2]): 8 nM |
| O=c1c(O)c(NCc2cccc(CCNS(=O)(=O)c3ccc(Cl)cc3)c2)c1=O | 17 nM | 359 nM | 377 nM | – | – | – | – | IC50 (Thromboxane A2 receptor [2]): 91 nM |
| O=C1CCC(O)=C1Cc1cccc(CCNS(=O)(=O)c2ccc(Cl)cc2)c1 | 1200 nM | 11400 nM | > 10000 nM | – | – | – | – | – |
| O=C1CCC(O)=C1CCc1cccc(CCNS(=O)(=O)c2ccc(Cl)cc2)c1 | – | – | > 10000 nM | – | – | – | – | – |
| O=C1C=C(O)C(Cc2cccc(CCNS(=O)(=O)c3ccc(Cl)cc3)c2)C1 (centres undefined) | 11 nM | 203 nM | – | – | – | – | – | – |
| CC1=C(O)C(Cc2cccc(CCNS(=O)(=O)c3ccc(Cl)cc3)c2)CC1=O (centres undefined) | 26 nM | 328 nM | – | – | – | – | – | – |
| CC1=C(OCC(C)C)CC(Cc2cccc(CCNS(=O)(=O)c3ccc(Cl)cc3)c2)C1=O (centres undefined) | – | – | > 10000 nM | – | – | – | – | – |
| O=C(O)CCc1cccc(CCNS(=O)(=O)c2ccc(Cl)cc2)c1 | 26 nM | – | – | – | – | – | – | – |
